Experimental data published in PMC4067939 (Bioorganic & medicinal chemistry, 2014).
“Also recorded” adds a separate entry of the source.

How the values were obtained:
GGDPS [1] = biological target: T1, GGDPS (Homo sapiens, UniProt O95749); conditions: cited from earlier work
T1 sequence (O95749 1-300): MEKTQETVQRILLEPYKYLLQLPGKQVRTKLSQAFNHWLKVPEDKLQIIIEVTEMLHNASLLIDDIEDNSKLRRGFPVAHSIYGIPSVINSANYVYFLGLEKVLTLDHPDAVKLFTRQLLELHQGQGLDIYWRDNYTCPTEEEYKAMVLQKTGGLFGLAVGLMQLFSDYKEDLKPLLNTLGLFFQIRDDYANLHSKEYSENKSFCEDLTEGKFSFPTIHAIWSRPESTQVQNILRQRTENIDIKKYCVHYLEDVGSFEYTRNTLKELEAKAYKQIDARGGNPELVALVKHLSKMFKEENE

[2] = tested on: Rap1a geranylgeranylation in RPMI-8226 cells; test: Immunoblot of unmodified Rap1a in RPMI-8226 cells; assay type: cell-based, human; conditions: 48 hours; for disruption of Rap1a geranylgeranylation (accumulation of unmodified Rap1a): 10 µM, Figure 3A; for concentration at which unmodified Rap1a is observed: tested at 0.1, 1, 10 µM
How it was run: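 Whole-cell lysates were made in RIPA buffer with protease/phosphatase inhibitors, BCA-normalised, and run on SDS-PAGE/PVDF immunoblot. The antibody recognises only unmodified Rap1a; β-tubulin was the loading control; detection was HRP/ECL. Gels represent two independent experiments.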

[3] = tested on: Rab6 geranylgeranylation in RPMI-8226 cells; assay type: cell-based, human; conditions: 10 µM, 48 hours, Figure 3A
How it was run: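 Triton X-114 lysis gave aqueous (cytosolic) and detergent (membrane) fractions. Equal protein (BCA) was run on SDS-PAGE and blotted to PVDF for Rab6 with HRP/ECL detection. Loading controls were β-tubulin (aqueous) and calnexin (detergent). Gels represent two independent experiments.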

GGTase II [4] = biological target: T2, GGTase II (Rattus norvegicus, UniProt Q08602+Q08603); test: GGTase II enzyme assay; assay type: biochemical; conditions: for inhibitory activity against GGTase II: at concentrations up to 1 mM
T2 sequence (Q08602 1-567): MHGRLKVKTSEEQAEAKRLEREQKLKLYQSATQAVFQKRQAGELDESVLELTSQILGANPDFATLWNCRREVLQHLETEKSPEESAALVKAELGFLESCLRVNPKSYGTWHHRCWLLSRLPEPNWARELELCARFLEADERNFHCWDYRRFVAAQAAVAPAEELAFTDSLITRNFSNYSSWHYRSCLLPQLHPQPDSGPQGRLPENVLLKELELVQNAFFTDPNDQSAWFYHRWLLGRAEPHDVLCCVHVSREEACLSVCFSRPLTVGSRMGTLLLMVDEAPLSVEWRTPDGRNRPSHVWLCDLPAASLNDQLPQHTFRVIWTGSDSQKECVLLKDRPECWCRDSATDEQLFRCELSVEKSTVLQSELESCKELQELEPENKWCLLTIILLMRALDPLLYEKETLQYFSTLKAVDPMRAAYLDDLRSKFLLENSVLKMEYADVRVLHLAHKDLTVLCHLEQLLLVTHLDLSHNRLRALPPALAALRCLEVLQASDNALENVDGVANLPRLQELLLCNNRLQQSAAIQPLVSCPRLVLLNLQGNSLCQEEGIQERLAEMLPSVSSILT
T2 sequence (Q08603 1-331): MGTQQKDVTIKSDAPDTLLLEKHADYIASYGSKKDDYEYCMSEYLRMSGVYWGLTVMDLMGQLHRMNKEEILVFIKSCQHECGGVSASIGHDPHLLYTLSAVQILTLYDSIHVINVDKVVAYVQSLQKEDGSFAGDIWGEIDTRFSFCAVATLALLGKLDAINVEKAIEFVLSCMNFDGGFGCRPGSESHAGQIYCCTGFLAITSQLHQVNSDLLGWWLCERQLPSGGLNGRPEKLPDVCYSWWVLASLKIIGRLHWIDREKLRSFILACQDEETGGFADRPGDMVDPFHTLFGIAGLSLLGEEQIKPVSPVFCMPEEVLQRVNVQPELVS
How it was run: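 Reaction mix: 30 nM recombinant GGTase II, 2 µM His-tagged Rab1A (E. coli-expressed, Ni-NTA purified) and 1 µM REP-2 in 50 mM sodium HEPES, 5 mM MgCl₂, 1 mM DTT, 1 mM NP-40, ±test compound. Started with 5 µM [³H]-GGPP, 20 min at 37 °C, stopped with 10% HCl/EtOH. P-81 filters were EtOH-washed and scintillation-counted. IC50 came from concentration-response curves.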

GGDPS [5] = biological target: T1, GGDPS; test: GGDPS enzyme assay; assay type: biochemical; conditions: in vitro enzyme assay
GGTase II [6] = biological target: T2, GGTase II; conditions: ref our prior studies; cited from earlier work
[7] = tested on: intracellular FPP levels in RPMI-8226 cells; test: Measurement of intracellular FPP levels in RPMI-8226 cells; assay type: cell-based, human; conditions: 1 µM, 24 hours, Figure 4
How it was run: (§1)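 Isoprenoid pyrophosphates were extracted in butanol/75mM ammonium hydroxide/ethanol (1:1.25:2.75) and dried under nitrogen. FPP was coupled to fluorescent GCVLS by FTase and GGPP to GCVLL by GGTase I. Peptides were quantified by reversed-phase HPLC-fluorescence. Results are % untreated control, mean ± SD, n=2, unpaired two-tailed t-test.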

[8] = tested on: monoclonal protein trafficking in RPMI-8226 cells; test: Monoclonal protein quantitation; assay type: cell-based, human; conditions: 10 µM, 48 hours, Figure 5
How it was run: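 Cells were lysed in RIPA with protease/phosphatase inhibitors and protein measured by BCA. Intracellular lambda light chain was quantified by human lambda light chain ELISA. Results are % untreated control, mean ± SD, n=3, unpaired two-tailed t-test (α 0.05).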

[9] = tested on: intracellular GGPP levels in RPMI-8226 cells; test: Measurement of intracellular GGPP levels in RPMI-8226 cells; assay type: cell-based, human; conditions: 1 µM, 24 hours, Figure 4
How it was run: as §1

FTase = FTase (Rattus norvegicus, UniProt Q02293+Q04631); test: FTase enzyme assay; assay type: biochemical
How it was run: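 Ran 1 h at 30 °C, then ice and acetonitrile/5% HCl stop. Centrifuged supernatant went to HPLC with fluorescence detection of prenylated peptide. IC50 came from concentration-response curves.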

Row | IC50 (GGTase II [4]) | Molecule | disruption of Rap1a geranylgeranylation (accumulation of unmodified Rap1a) [2] | disruption of Rab6 geranylgeranylation (Rab6 in aqueous fraction) [3] | inhibitory activity against GGTase II (GGTase II [4]) | effect on intracellular lambda light chain levels [8] | further results
1 |  | 2E,6Z-farnesylbisphosphonate [Compound 22] |  |  |  |  | fold less potent GGDPS inhibitor than the 2E,6E-isomer (GGDPS [1]; farnesyl bisphosphonate isomers): approximately 6 fold
2 | > 1 mM | CC(C)=CCC[C@@]1(C)O[C@@H]1Cn1cc(CC(P(=O)([O-])[O-])P(=O)([O-])[O-])nn1.[Na+].[Na+].[Na+].[Na+] (racemic) [Compound 12, Sodium (E)-(2-(1-((3-methyl-3-(4-methylpent-3-en-1-yl)oxiran-2-yl)methyl)-1H-1,2,3-triazol-4-yl)ethane-1,1-diyl)bis(phosphonate)] | neither of the epoxide derivatives (12 and 20) displayed activity in this assay | neither of the epoxide derivatives (12 and 20) displayed activity in this assay | neither of the individual olefin isomers (11 or 19) nor the related epoxides (12 or 20) displayed inhibitory activity |  | 
3 | > 1 mM | CC(C)=CCC[C@]1(C)O[C@@H]1Cn1cc(CC(P(=O)([O-])[O-])P(=O)([O-])[O-])nn1.[Na+].[Na+].[Na+].[Na+] (racemic) [Compound 20, Sodium (Z)-(2-(1-((3-methyl-3-(4-methylpent-3-en-1-yl)oxiran-2-yl)methyl)-1H-1,2,3-triazol-4-yl)ethane-1,1-diyl)bis(phosphonate)] | neither of the epoxide derivatives (12 and 20) displayed activity in this assay | neither of the epoxide derivatives (12 and 20) displayed activity in this assay | neither of the individual olefin isomers (11 or 19) nor the related epoxides (12 or 20) displayed inhibitory activity |  | GGDPS activity, comparison in words (GGDPS [5]): reduces the activity against GGDPS to a level comparable to the geranyl triazole
4 | > 1 mM | CC(C)=CCCC(C)=CCn1cc(CC(P(=O)([O-])[O-])P(=O)([O-])[O-])nn1.[Na+].[Na+].[Na+].[Na+] [Compound 1] | A similar pattern was displayed | A similar pattern was displayed |  | induces an accumulation of intracellular lambda light chain equivalent to that induced by the positive control DGBP | inhibition of GGTase II (GGTase II [6]): does not inhibit GGTase II; effect on intracellular FPP levels [7]: increased FPP levels; effect on intracellular GGPP levels [9]: decreased GGPP levels
5 | > 1 mM | CC(C)=CCC/C(C)=C/Cn1cc(CC(P(=O)([O-])[O-])P(=O)([O-])[O-])nn1.[Na+].[Na+].[Na+].[Na+] [Compound 11, Sodium (E)-(2-(1-(3,7-dimethylocta-2,6-dien-1-yl)-1H-1,2,3-triazol-4-yl)ethane-1,1-diyl)bis(phosphonate)] | only weakly disrupted Rap1a geranylgeranylation |  | neither of the individual olefin isomers (11 or 19) nor the related epoxides (12 or 20) displayed inhibitory activity | has no effect on intracellular light chain levels | disruption of Rap1a geranylgeranylation at 10 µM ([2]; Figure 3B): only weakly disrupted Rap1a geranylgeranylation; IC50 (FTase): > 0.5 mM
6 | > 1 mM | CC(C)=CCC/C(C)=C\Cn1cc(CC(P(=O)([O-])[O-])P(=O)([O-])[O-])nn1.[Na+].[Na+].[Na+].[Na+] [Compound 19, Sodium (Z)-(2-(1-(3,7-dimethylocta-2,6-dien-1-yl)-1H-1,2,3-triazol-4-yl)ethane-1,1-diyl)bis(phosphonate)] | effectively disrupted both Rap1a and Rab6 geranylation | effectively disrupted both Rap1a and Rab6 geranylation | neither of the individual olefin isomers (11 or 19) nor the related epoxides (12 or 20) displayed inhibitory activity | This activity is a consequence of the neryl triazole 19; also recorded: disrupts monoclonal protein trafficking | concentration at which unmodified Rap1a is observed ([2]; Figure 3B): 1 µM; effect on intracellular FPP levels [7]: increased FPP levels; also recorded: increases intracellular FPP levels; GGDPS activity, comparison in words (GGDPS [5]): slightly less potent; effect on intracellular GGPP levels [9]: even more potently decreased GGPP levels; also recorded: depletes cells of GGPP
7 |  | CC(C)=CCC/C(C)=C/CC/C(C)=C/CC(P(=O)(O)O)P(=O)(O)O [Compound 21, 2E,6E-farnesyl bisphosphonate] |  |  |  |  | fold more potent than the 2E,6Z-isomer 22 (GGDPS [1]; ref earlier studies): about 6 fold
8 |  | CC(C)=CCC/C(C)=C/CC(C/C=C(\C)CCC=C(C)C)(P(=O)(O)O)P(=O)(O)O [DGBP, digeranyl bisphosphonate, reference compound] | accumulation of unmodified Rap1a and Rab6 | accumulation of unmodified Rap1a and Rab6 |  | accumulation of intracellular lambda light chain | concentration at which unmodified Rap1a is observed ([2]; Figure 3B): 10 µM; mode of GGDPS inhibition (GGDPS [1]): competitive with respect to FPP as opposed to IPP
9 |  | CC(C)=CCC/C(C)=C\CC(C/C=C(/C)CCC=C(C)C)(P(=O)(O)O)P(=O)(O)O [dineryl bisphosphonate] |  |  |  |  | fold less potent GGDPS inhibitor than DGBP (GGDPS [1]): approximately 14 fold
10 |  | CC(C)=CCCC(C)=CCC(P(=O)(O)O)P(=O)(O)O [geranyl bisphosphonate] |  |  |  |  | potency relative to the corresponding neryl bisphosphonate (GGDPS [1]; monoalkyl series): at least one order of magnitude more potent
11 |  | CC(C)=CCCC(C)=CCC(CC=C(C)CCC=C(C)C)(P(=O)(O)O)P(=O)(O)O [geranyl/neryl] |  |  |  |  | fold less potent GGDPS inhibitor than DGBP (GGDPS [1]): approximately 14 fold
